# Assay results: ChEMBL document CHEMBL1909547, “Discovery of spiropiperidine-based potent and selective Orexin-2 receptor antagonists” (Bioorg Med Chem Lett, 2011)
# What was measured:
# [1] = Lipophilicity, log D of the compound; assay type: physicochemical; conditions: octanol/water
# [2] = biological target: T1, Orexin/Hypocretin receptor type 1 (Homo sapiens, UniProt O43613); assay: Antagonist activity at OX1R expressed in dihydrofolate reductase deficient CHO cells assessed as inhibition of orexin A-induced intracellular calcium mobilization by FLIPR assay; assay type: functional, cell-based
# T1 sequence (O43613 whole entry): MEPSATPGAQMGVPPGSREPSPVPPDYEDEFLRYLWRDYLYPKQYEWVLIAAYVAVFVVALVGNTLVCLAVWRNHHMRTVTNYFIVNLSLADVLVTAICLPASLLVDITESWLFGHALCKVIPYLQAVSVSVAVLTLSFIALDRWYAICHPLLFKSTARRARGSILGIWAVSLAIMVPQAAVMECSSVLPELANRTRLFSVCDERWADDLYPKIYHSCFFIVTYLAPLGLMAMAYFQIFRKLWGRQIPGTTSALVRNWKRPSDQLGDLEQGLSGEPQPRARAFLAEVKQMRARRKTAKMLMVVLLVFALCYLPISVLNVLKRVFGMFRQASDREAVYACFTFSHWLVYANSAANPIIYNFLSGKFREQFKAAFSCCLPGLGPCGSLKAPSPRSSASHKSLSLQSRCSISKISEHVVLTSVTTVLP
# [3] = Selectivity ratio of IC50 for OX1R to IC50 for OX2R
# [4] = Solubility of the compound in stomach simulated fluid JP1; assay type: physicochemical
# Outline: (§1)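 Solubility was measured in the Japanese Pharmacopoeia dissolution fluids. JP1 is the first fluid, an acidic stomach-simulating solution. JP2 is the second fluid, a buffer that mimics intestinal pH.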
# [5] = Solubility of the compound in intestine simulated fluid JP2; assay type: physicochemical; outline: as §1
# Orexin receptor type 2 = biological target: T2, Orexin receptor type 2 (Homo sapiens, UniProt O43614); assay: Antagonist activity at OX2R expressed in dihydrofolate reductase deficient CHO cells assessed as inhibition of orexin A-induced intracellular calcium mobilization by FLIPR assay; assay type: functional, cell-based
# T2 sequence (O43614 whole entry): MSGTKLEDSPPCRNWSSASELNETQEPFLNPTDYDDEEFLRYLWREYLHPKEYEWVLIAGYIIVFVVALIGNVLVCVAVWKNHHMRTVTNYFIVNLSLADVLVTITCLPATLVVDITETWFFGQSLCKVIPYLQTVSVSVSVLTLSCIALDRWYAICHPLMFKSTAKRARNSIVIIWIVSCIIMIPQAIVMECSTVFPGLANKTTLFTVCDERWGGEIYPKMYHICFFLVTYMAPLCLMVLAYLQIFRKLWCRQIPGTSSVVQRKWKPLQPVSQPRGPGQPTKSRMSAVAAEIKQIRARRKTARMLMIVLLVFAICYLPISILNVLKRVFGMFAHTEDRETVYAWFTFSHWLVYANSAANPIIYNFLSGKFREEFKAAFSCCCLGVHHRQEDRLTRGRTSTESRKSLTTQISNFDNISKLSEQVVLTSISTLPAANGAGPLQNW
logD [1],IC50 [2],Ratio IC50 [3],solubility [4],solubility [5],IC50 (Orexin receptor type 2),Compound
1.75,2.3 µM,18,2.1 mg/mL,2.4 mg/mL,0.13 µM,COc1cccc(S(=O)(=O)N2CCOC23CCN(C(=O)Nc2ccccc2)CC3F)c1 (racemic)
1.5,2.5 µM,11,8.5 mg/mL,12 mg/mL,0.22 µM,O=C(Nc1ccccc1)N1CCC2(OCCN2S(=O)(=O)c2ccccc2)[C@@H](F)C1 (mixture of isomers)
1.93,> 10 µM,> 10,21 mg/mL,18 mg/mL,1 µM,O=C(Nc1ccccc1)N1CCC2(OCCN2S(=O)(=O)c2ccccc2)C(F)(F)C1 (racemic)
1.35,1.5 µM,450,5.9 mg/mL,4.5 mg/mL,0.0033 µM,COc1ccc(S(=O)(=O)N2CCOC23CCN(C(=O)Nc2ccccc2)CC3F)cc1OC (stereo not given)
2.04,0.28 µM,1.6,45 mg/mL,34 mg/mL,0.17 µM,O=C(Nc1ccccc1)N1CCC2(OCCN2S(=O)(=O)c2ccccc2)[C@H](F)C1 (mixture of isomers)
–,1.6 µM,7,–,–,0.23 µM,O=S(=O)(c1ccccc1)N1CCOC12CCN(c1cnc3ccccc3n1)CC2
1.63,1.6 µM,18,0.49 mg/mL,0.58 mg/mL,0.087 µM,COc1ccc(S(=O)(=O)N2CCOC23CCN(C(=O)Nc2ccccc2)CC3F)cc1 (racemic)
1.82,6.3 µM,8.9,< 0.07 mg/mL,1.7 mg/mL,0.71 µM,O=C(Nc1ccccc1)N1CCC2(CC1)OCCN2S(=O)(=O)c1ccccc1
